The nature of data set [1]: Capmatinib/CMN288 pharmacokinetics, inhibition cohort. The format is in vivo, human (healthy subjects). The following applies: inhibition cohort, healthy subjects, plasma. The gist of the method: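 Inhibition cohort of healthy subjects (n = 27): a single fasted oral 200 mg dose on day 1, then a 4-day washout. Itraconazole 200 mg was given daily on days 5–14, and 200 mg test compound was dosed 1 h after the sixth itraconazole dose (day 10). Plasma was sampled serially to 96 h after each dose and assayed by validated LC-MS/MS (LLOQ ≈1.0 ng/mL). Test/reference ratios are antilogged point estimates with 2-sided 90%CIs.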

Data set [2] is described as follows: Capmatinib/CMN288 pharmacokinetics, induction cohort. Format: in vivo, human (healthy subjects). The following applies: induction cohort, healthy subjects, plasma. The gist of the method: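 Healthy subjects (induction cohort, n = 26) received a single fasted oral 400 mg dose on day 1, then a 4-day washout. Rifampicin 600 mg was given daily on days 5–13, with 400 mg test compound coadministered with the sixth dose on day 10. Serial plasma was drawn to 72 h after each dose and frozen <–70°C. Parent and metabolite were measured by validated LC-MS/MS (LLOQ ≈1.0 ng/mL). Ratios are antilogged 90%CIs.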

For data set [3] the following is noted: itraconazole 200 mg daily; cited from earlier work.
Setting [4] is: single oral capmatinib 200 mg + itraconazole 200 mg/day.
Setting [5] is: single oral capmatinib 200 mg alone.
The mark [6] stands for this setting: single oral capmatinib 400 mg + rifampicin 600 mg/day.
Setting [7] is: single oral capmatinib 400 mg alone.

Regarding `CNC(=O)c1ccc(-c2nn3c(Cc4ccc5ncccc5c4)cnc3[nH]c2=O)cc1F` [CMN288], in data set [1] (setting [4]), the “CMN288 AUCinf, geometric mean (geometric CV%)” value (“CMN288 AUCinf … (geometric CV%)” for short) was 4290 (42.3) ng · h/mL; the “CMN288 AUCinf, mean (CV%)” value is 4600 (35.7) ng · h/mL; the “CMN288 AUClast, geometric mean (geometric CV%)” value (“CMN288 AUClast … (geometric CV%)” for short) was 4260 (43.2) ng · h/mL; the “CMN288 AUClast, mean (CV%)” value is listed as 4570 (36.0) ng · h/mL. Besides, in data set [1] (setting [4]), the “CMN288 Cmax, geometric mean (geometric CV%)” value (from here on “CMN288 Cmax … (geometric CV%)”) is recorded as 590 (63.8) ng/mL; the “CMN288 Cmax, mean (CV%)” value is 682 (50.8) ng/mL; the “CMN288 tmax, median (range)” value is given as 2.00 (0.983–4.01) h; the “MR (AUCinf), metabolite-to-parent drug ratio, mean (CV%)” value is 0.572 (25.1). Moreover, in data set [1] (setting [4]), the “MR (AUClast), metabolite-to-parent drug ratio, mean (CV%)” value is listed as 0.570 (25.6) and the “MR (Cmax), metabolite-to-parent drug ratio, mean (CV%)” value is 0.462 (29.2). In data set [1] (setting [5]), the “CMN288 AUCinf … (geometric CV%)” value is given as 3640 (36.6) ng · h/mL; the “CMN288 AUCinf, mean (CV%)” value is 3870 (35.5) ng · h/mL; the “CMN288 AUClast … (geometric CV%)” value is 3580 (37.6) ng · h/mL; the “CMN288 AUClast, mean (CV%)” value is 3810 (36.2) ng · h/mL. Besides, in data set [1] (setting [5]), the “CMN288 Cmax … (geometric CV%)” value is 665 (48.7) ng/mL; the “CMN288 Cmax, mean (CV%)” value is 736 (47.0) ng/mL; the “CMN288 tmax, median (range)” value was 1.01 (0.968–6.02) h; the “MR (AUCinf), metabolite-to-parent drug ratio, mean (CV%)” value is listed as 0.699 (25.4). In data set [1] (setting [5]), the “MR (AUClast), metabolite-to-parent drug ratio, mean (CV%)” value is given as 0.685 (27.5) and the “MR (Cmax), metabolite-to-parent drug ratio, mean (CV%)” value is listed as 0.533 (30.5). Also, in data set [2] (setting [6]), the “CMN288 AUCinf … (geometric CV%)” value is recorded as 5110 (31.9) ng · h/mL; the “CMN288 AUCinf, mean (CV%)” value was 5360 (32.1) ng · h/mL; the “CMN288 AUClast … (geometric CV%)” value is given as 5070 (32.3) ng · h/mL; the “CMN288 AUClast, mean (CV%)” value is reported as 5320 (32.5) ng · h/mL. In addition, in data set [2] (setting [6]), the “CMN288 Cmax … (geometric CV%)” value is reported as 1570 (39.8) ng/mL; the “CMN288 Cmax, mean (CV%)” value is given as 1690 (38.1) ng/mL; the “CMN288 tmax, median (range)” value was 0.998 (0.924–3.00) h; the “MR (AUCinf), metabolite-to-parent drug ratio, mean (CV%)” value is 1.37 (26.0). In data set [2] (setting [6]), the “MR (AUClast), metabolite-to-parent drug ratio, mean (CV%)” value is given as 1.35 (25.0) and the “MR (Cmax), metabolite-to-parent drug ratio, mean (CV%)” value is 1.17 (28.9). Also, in data set [2] (setting [7]), the “CMN288 AUCinf … (geometric CV%)” value is given as 7420 (28.4) ng · h/mL; the “CMN288 AUCinf, mean (CV%)” value was 7710 (30.1) ng · h/mL; the “CMN288 AUClast … (geometric CV%)” value is recorded as 7310 (28.4) ng · h/mL; the “CMN288 AUClast, mean (CV%)” value was 7600 (30.2) ng · h/mL. Also, in data set [2] (setting [7]), the “CMN288 Cmax … (geometric CV%)” value was 1500 (41.4) ng/mL; the “CMN288 Cmax, mean (CV%)” value is 1610 (39.2) ng/mL; the “CMN288 tmax, median (range)” value is given as 0.994 (0.957–3.00) h; the “MR (AUCinf), metabolite-to-parent drug ratio, mean (CV%)” value is on record as 0.634 (25.2). In addition, in data set [2] (setting [7]), the “MR (AUClast), metabolite-to-parent drug ratio, mean (CV%)” value is 0.627 (25.1) and the “MR (Cmax), metabolite-to-parent drug ratio, mean (CV%)” value was 0.492 (30.8).

As to `Cc1nnc2n1-c1ccc(Cl)cc1C(c1ccccc1Cl)=NC2` [triazolam], in data set [3], the “Increase in exposure with itraconazole regimen” value is 27 fold.

The values above are taken from paper PMC10092221 (Journal of Clinical Pharmacology, 2022).
